Calls of active or inactive are those of the source. The rule behind the calls is not given here.
What was measured:
[1] = molecular target: T1, Mitogen-activated protein kinase 8 (Homo sapiens, UniProt P45983); assay: Inhibition of human JNK1alpha1 after 40 mins by [gamma-33ATP] radiometric assay relative to control
[2] = molecular target: T1, Mitogen-activated protein kinase 8; assay: Inhibition of human JNK1alpha1 at 10 uM after 40 mins by [gamma-33ATP] radiometric assay relative to control
[3] = molecular target: T1, Mitogen-activated protein kinase 8; assay: Inhibition of human JNK1alpha1 at 30 uM after 40 mins by [gamma-33ATP] radiometric assay relative to control
[4] = system: Epidermal growth factor receptor (Homo sapiens), P00533 [L858R]; assay: Inhibition of human EGFR L858R at 10 uM using poly[Glu:Tyr] (4:1) as substrate measured after 40 mins in presence of [gamma-33P]ATP by radiometric assay
Method in brief: (§1)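 Human EGFR L858R incubated in 8 mM MOPS pH 7.0, 0.2 mM EDTA, 10 mM MnCl2, 0.1 mg/mL poly(Glu,Tyr) 4:1, 10 mM Mg acetate, [γ-33P]-ATP (approx. 500 cpm/pmol); MgATP start, 40 min room temperature, 3% phosphoric acid stop, Filtermat A spotting, washes in 75 mM phosphoric acid and methanol, scintillation readout; % of uninhibited activity.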

[5] = molecular target: T2, Mitogen-activated protein kinase 10 (Homo sapiens, UniProt P53779); assay: Inhibition of human JNK3 after 40 mins by [gamma-33ATP] radiometric assay relative to control
T2 sequence (P53779 whole entry): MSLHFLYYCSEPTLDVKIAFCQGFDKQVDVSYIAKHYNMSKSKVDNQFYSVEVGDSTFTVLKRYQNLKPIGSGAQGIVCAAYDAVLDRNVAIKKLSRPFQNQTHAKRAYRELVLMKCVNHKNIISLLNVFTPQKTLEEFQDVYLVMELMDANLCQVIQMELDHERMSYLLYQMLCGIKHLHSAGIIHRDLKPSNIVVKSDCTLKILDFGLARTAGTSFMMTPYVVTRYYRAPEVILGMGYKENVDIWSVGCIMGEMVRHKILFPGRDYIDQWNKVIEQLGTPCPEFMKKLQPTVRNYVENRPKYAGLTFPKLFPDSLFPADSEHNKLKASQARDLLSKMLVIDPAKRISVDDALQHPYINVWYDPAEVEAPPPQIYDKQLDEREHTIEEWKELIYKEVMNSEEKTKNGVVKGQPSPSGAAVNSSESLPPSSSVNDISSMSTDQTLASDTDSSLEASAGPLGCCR

[6] = molecular target: Epidermal growth factor receptor (Homo sapiens, UniProt P00533, L858R); assay: Inhibition of human EGFR L858R using poly[Glu:Tyr] (4:1) as substrate measured after 40 mins in presence of [gamma-33P]ATP by radiometric assay; method in brief: as §1
Epidermal growth factor receptor (Homo sapiens, UniProt P00533, L858R), sequence (P00533 25-1210 L858R limits assumed): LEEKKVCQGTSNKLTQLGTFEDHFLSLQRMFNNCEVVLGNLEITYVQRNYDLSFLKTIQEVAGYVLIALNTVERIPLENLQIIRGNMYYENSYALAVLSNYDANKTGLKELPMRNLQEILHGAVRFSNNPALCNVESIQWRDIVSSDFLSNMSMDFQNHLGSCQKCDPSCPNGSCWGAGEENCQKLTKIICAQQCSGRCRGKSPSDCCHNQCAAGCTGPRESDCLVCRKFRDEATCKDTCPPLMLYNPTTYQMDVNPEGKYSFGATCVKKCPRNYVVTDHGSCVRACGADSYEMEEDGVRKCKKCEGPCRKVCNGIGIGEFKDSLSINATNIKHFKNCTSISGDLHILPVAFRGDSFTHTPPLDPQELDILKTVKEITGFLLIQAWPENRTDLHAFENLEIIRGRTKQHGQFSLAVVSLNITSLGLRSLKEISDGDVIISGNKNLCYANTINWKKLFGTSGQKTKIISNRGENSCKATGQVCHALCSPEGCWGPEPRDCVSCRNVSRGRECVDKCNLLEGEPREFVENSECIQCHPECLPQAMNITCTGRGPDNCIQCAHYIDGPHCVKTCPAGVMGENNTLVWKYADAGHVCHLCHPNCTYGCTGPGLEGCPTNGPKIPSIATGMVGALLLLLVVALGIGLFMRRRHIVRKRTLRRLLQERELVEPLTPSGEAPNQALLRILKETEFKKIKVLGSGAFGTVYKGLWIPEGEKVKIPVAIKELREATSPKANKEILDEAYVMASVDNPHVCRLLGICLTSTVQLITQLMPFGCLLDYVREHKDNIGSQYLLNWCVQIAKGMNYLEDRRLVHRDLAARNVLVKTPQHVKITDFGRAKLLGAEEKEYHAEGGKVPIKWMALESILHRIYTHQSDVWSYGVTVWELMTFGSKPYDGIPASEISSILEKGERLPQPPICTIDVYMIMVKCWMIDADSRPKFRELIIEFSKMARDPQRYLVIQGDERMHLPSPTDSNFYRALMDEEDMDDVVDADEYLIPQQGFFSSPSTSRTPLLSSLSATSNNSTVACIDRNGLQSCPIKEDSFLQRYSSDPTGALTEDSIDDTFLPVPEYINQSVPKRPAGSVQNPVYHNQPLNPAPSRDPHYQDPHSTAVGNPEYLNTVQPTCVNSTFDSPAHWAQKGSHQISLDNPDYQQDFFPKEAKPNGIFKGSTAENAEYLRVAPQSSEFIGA

[7] = molecular target: Epidermal growth factor receptor (Homo sapiens, UniProt P00533, L858R/T790M); assay: Inhibition of human EGFR L858R/T790M mutant GGMEDIYFEFMGGKKK as substrate measured after 40 mins in presence of [gamma-33P]ATP by radiometric assay
Epidermal growth factor receptor (Homo sapiens, UniProt P00533, L858R/T790M), sequence (P00533 25-1210 T790M/L858R limits assumed): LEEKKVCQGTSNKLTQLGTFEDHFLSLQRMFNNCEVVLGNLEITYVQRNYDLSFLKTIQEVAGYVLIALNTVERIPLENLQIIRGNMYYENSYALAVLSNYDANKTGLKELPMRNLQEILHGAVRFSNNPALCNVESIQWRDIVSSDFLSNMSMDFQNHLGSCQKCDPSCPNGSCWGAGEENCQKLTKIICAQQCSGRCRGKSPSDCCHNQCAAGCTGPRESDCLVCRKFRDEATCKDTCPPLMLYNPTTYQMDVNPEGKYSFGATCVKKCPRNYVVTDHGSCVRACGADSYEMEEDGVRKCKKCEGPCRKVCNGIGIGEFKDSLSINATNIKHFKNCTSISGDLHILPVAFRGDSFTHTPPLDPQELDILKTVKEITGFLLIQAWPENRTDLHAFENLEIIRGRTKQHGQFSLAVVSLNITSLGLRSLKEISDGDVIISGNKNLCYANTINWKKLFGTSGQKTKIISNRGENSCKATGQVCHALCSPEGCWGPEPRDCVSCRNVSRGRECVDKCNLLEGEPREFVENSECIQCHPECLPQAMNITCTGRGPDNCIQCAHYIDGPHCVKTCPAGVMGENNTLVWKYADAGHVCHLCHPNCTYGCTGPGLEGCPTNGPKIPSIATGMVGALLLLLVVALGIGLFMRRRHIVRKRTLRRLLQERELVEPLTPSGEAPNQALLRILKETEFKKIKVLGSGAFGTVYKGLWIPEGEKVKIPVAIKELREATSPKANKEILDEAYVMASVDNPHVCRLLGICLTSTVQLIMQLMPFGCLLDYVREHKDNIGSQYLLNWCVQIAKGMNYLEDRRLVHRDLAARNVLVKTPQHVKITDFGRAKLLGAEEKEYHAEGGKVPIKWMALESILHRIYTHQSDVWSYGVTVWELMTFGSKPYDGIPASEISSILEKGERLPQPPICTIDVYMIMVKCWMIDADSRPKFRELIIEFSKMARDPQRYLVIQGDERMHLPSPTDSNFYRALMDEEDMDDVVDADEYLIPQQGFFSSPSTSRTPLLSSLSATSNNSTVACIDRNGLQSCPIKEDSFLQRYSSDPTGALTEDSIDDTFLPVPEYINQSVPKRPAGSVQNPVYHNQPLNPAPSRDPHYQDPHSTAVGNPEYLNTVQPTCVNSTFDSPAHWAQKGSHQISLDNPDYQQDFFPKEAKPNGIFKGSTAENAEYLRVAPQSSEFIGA
Method in brief: (§2)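 EGFR T790M/L858R (human) in 8 mM MOPS pH 7.0, 0.2 mM EDTA, 250 μM peptide substrate, 10 mM Mg acetate, [γ-33P]-ATP (approx. 500 cpm/pmol); initiated with MgATP, 40 min room temperature, terminated with 3% phosphoric acid, P30 filtermat, 75 mM phosphoric acid and methanol washes, scintillation counting.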

[8] = molecular target: T1, Mitogen-activated protein kinase 8; assay: Inhibition of human JNK1alpha1 at 100 uM after 40 mins by [gamma-33ATP] radiometric assay relative to control
[9] = system: Epidermal growth factor receptor (Homo sapiens), P00533 [L858R,T790M]; assay: Inhibition of human EGFR L858R/T790M mutant at 10 uM GGMEDIYFEFMGGKKK as substrate measured after 40 mins in presence of [gamma-33P]ATP by radiometric assay; method in brief: as §2
[10] = molecular target: T3, Epithelial discoidin domain-containing receptor 1 (Homo sapiens, UniProt Q08345); assay: Inhibition of human DDR1 using KKKSPGEYVNIEFG as substrate after 40 mins by [gamma-33P]-ATP assay
T3 sequence (Q08345 whole entry, the tested form may be a part): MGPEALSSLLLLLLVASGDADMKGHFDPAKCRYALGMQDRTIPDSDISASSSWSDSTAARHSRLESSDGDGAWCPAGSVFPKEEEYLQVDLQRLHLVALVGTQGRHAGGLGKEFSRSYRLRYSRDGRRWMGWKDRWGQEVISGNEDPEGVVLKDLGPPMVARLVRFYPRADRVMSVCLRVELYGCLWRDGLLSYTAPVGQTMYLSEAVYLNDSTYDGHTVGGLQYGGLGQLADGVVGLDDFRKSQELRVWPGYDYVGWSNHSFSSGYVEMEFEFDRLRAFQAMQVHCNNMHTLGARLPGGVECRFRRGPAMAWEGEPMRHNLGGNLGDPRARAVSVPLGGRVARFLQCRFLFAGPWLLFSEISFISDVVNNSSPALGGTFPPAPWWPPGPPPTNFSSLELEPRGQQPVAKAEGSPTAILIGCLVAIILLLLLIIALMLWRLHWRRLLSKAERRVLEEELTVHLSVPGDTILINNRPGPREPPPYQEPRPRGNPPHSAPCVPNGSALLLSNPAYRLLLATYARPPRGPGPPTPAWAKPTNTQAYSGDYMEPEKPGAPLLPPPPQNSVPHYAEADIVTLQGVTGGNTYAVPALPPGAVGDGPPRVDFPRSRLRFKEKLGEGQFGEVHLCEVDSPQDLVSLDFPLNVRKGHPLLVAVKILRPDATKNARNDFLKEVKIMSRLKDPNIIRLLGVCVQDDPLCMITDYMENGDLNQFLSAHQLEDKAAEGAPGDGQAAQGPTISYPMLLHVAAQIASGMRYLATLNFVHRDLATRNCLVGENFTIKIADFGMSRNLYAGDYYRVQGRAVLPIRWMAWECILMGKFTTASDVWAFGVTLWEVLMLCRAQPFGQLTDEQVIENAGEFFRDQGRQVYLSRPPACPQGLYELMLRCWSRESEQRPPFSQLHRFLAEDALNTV
Method in brief: (§3)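 Human DDR1 in 8 mM MOPS pH 7.0, 0.2 mM EDTA, 250 μM peptide substrate, 10 mM Mg acetate, [γ-33P]-ATP (approx. 500 cpm/pmol); started with MgATP, 40 min room temperature, stopped with 3% phosphoric acid, spotted on P30 filtermat, washed in 75 mM phosphoric acid and methanol, scintillation counted. Activity as % of no-inhibitor control.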

[11] = molecular target: T2, Mitogen-activated protein kinase 10; assay: Inhibition of human JNK3 at 10 uM after 40 mins by [gamma-33ATP] radiometric assay relative to control
[12] = molecular target: T4, Mitogen-activated protein kinase 9 (Homo sapiens, UniProt P45984); assay: Inhibition of human JNK2alpha2 at 30 uM after 40 mins by [gamma-33ATP] radiometric assay relative to control
Target sequence in this assay (P45984 whole entry, looked up): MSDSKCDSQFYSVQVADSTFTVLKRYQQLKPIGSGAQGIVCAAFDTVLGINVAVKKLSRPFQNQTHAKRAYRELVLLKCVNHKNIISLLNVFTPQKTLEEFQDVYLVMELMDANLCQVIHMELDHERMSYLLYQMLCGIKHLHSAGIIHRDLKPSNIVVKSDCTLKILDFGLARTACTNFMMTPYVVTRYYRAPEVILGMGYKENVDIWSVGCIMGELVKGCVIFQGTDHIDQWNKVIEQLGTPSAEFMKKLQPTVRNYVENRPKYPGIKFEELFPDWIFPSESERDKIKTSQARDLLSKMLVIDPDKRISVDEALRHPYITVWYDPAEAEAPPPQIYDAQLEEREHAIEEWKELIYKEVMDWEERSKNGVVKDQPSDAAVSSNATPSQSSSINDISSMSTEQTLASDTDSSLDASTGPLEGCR

[13] = molecular target: T4, Mitogen-activated protein kinase 9; assay: Inhibition of human JNK2alpha2 at 10 uM after 40 mins by [gamma-33ATP] radiometric assay relative to control
Target sequence in this assay (P45984 whole entry, looked up): as above

[14] = molecular target: T4, Mitogen-activated protein kinase 9; assay: Inhibition of human JNK2alpha2 after 40 mins by [gamma-33ATP] radiometric assay relative to control
[15] = molecular target: T4, Mitogen-activated protein kinase 9; assay: Inhibition of human JNK2alpha2 at 100 uM after 40 mins by [gamma-33ATP] radiometric assay relative to control
Target sequence in this assay (P45984 whole entry, looked up): as above

[16] = molecular target: T3, Epithelial discoidin domain-containing receptor 1; assay: Inhibition of human DDR1 at 10 uM using KKKSPGEYVNIEFG as substrate after 40 mins by [gamma-33P]-ATP assay; method in brief: as §3
[17] = molecular target: T5, Discoidin domain-containing receptor 2 (Homo sapiens) (UniProt Q16832); assay: Inhibition of human DDR2 at 10 uM using KKSRGDYMTMQIG as substrate after 40 mins by [gamma-33P]-ATP assay
T5 sequence (whole entry): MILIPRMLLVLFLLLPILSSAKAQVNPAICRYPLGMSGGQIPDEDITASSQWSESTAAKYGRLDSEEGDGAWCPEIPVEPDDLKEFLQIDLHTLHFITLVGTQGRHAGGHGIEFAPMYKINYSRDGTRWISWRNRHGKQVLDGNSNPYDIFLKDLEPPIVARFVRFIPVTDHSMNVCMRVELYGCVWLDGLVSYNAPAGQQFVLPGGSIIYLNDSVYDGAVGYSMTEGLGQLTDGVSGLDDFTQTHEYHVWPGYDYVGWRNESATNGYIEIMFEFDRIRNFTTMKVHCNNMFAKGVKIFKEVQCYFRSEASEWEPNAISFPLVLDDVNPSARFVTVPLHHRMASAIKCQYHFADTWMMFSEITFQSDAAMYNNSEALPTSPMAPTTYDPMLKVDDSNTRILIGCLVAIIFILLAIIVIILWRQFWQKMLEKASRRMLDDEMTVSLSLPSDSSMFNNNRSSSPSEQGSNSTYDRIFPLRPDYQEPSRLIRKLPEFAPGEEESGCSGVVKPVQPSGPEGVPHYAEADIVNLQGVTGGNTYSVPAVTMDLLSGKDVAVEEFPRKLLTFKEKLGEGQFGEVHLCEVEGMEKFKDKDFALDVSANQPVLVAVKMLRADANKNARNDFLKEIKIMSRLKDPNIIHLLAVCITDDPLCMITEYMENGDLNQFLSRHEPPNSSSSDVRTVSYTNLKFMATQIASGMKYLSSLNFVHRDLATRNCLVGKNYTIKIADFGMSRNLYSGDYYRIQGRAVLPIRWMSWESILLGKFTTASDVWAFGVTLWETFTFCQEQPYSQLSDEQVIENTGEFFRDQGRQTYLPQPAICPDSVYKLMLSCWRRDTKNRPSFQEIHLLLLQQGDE
Method in brief: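 Human DDR2 in 8 mM MOPS pH 7.0, 0.2 mM EDTA, 250 μM peptide, 10 mM MnCl2 plus 10 mM Mg acetate, [γ-33P]-ATP (approx. 500 cpm/pmol). Reaction started with MgATP, run 40 min at room temperature, quenched with 3% phosphoric acid; P30 filtermat capture, phosphoric acid/methanol washes, scintillation counting; activity relative to no-inhibitor control set as 100%.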

T1 sequence (P45983 whole entry): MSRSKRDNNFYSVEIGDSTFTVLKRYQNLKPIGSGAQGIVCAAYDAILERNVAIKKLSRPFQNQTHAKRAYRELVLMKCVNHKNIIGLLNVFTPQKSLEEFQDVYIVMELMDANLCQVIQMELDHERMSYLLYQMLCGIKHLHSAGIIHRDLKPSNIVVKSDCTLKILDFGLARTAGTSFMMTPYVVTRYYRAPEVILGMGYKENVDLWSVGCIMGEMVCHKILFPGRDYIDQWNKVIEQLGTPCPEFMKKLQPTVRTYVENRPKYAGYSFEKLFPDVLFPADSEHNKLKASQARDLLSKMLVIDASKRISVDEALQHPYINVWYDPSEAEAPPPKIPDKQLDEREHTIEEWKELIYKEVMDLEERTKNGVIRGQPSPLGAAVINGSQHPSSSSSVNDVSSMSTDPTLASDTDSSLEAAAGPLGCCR

Row | IC50 [1] [µM] | inhibition [2] | inhibition [3] | inhibition [4] | IC50 [5] [µM] | IC50 [6] [µM] | IC50 [7] [µM] | inhibition [8] | inhibition [9] | IC50 [10] [µM] | inhibition [11] [%] | inhibition [12] | inhibition [13] | IC50 [14] [µM] | inhibition [15] | inhibition [16] | inhibition [17] | Structure (SMILES)
1 | > 100 | inactive | inactive | inactive | 0.19 | > 10 | > 10 | inactive | inactive | > 10 | 88 | inactive | inactive | > 100 | inactive |  |  | N#Cc1ccc2c(c1)N/C(=C\C(=O)c1cccc3ccccc13)C(=O)N2
2 |  | inactive | inactive |  | 5.6 |  |  | inactive |  |  | 70 | inactive | inactive |  | inactive | inactive | Active | COc1cccc(C(=O)/C=C2\Nc3ccccc3NC2=O)c1
